# “And” between values parts separate entries of the source, which are not always exact repeats. Identical values can stand only once.
# Key:
# [1] = tested on: 17-71 canine B-cell lymphoma line; assay: Annexin V-FITC/PI apoptosis detection by flow cytometry, 17-71 cells; assay type: cell-based
# Method in brief: (§1)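 Cells were seeded at 100,000 per well in fresh medium holding 0, 5, 10 or 20 µM test compound, alongside a vehicle control. They were exposed 24 or 48 h at 37 °C, 5% CO2. Apoptosis was read by Annexin V-FITC/PI staining and flow cytometry, in triplicate. Lines were kept as suspensions in DMEM with P/S, plus 10% FBS (17-71, GL-1) or 20% FBS (CA46). Time and concentration effects were tested by 2-way ANOVA with Tukey or Dunnett post hoc.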
# [2] = tested on: GL-1 canine B-cell lymphoma line; assay: Annexin V-FITC/PI apoptosis detection by flow cytometry, GL-1 cells; assay type: cell-based
# Method in brief: as §1
# [3] = tested on: CA46 human B-cell lymphoma line; assay: Annexin V-FITC/PI apoptosis detection by flow cytometry, CA46 cells; assay type: cell-based
# Method in brief: as §1
# caspase-3 [4] = biological target: T1, caspase-3 (Canis lupus familiaris, UniProt Q8MKI5); assay: Caspase-3 colorimetric assay in cell lysate, 17-71 cells; assay type: cell-based, canine; details: 10 or 20 µM, incubation ≤ 4 hours
# T1 sequence (Q8MKI5 29-277): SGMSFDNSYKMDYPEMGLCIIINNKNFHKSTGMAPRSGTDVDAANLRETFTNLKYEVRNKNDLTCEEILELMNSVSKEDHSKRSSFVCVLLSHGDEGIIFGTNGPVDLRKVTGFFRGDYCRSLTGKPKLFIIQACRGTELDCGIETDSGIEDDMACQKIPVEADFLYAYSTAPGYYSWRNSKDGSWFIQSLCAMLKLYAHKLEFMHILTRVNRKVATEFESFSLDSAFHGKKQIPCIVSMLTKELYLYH
# Method in brief: (§2)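 Lymphoma cells were exposed to 10 or 20 µM test compound for 0, 1, 2, 4, 24 and 48 h at 37 °C, 5% CO2; hour 0 served as vehicle control. Lysates from 2 million cells per time point went into a colorimetric caspase-3 assay read at 405 nm, run in duplicate. Time points were compared to control by one-way ANOVA with Dunnett's test.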
# caspase-3 [5] = biological target: T1, caspase-3; assay: Caspase-3 colorimetric assay in cell lysate, GL-1 cells; assay type: cell-based, canine; details: 10 or 20 µM, incubation ≤ 4 hours
# Method in brief: as §2
# caspase-3 [6] = biological target: T2, caspase-3 (Homo sapiens, UniProt P42574); assay: Caspase-3 colorimetric assay in cell lysate, CA46 cells; assay type: cell-based; details: 10 or 20 µM, incubation ≤ 4 hours
# T2 sequence (P42574 29-277): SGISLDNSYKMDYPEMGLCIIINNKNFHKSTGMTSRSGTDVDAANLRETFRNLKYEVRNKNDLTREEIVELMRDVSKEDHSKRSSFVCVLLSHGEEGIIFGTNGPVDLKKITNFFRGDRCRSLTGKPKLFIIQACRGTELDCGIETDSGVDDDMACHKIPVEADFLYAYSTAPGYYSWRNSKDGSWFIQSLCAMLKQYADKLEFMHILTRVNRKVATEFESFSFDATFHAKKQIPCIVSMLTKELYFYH
# Method in brief: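 CA46 human B-cell lymphoma cells, grown in suspension in DMEM with 20% FBS and P/S at 37 °C, 5% CO2, were exposed to test compound at 10 or 20 µM for 0, 1, 2, 4, 24 and 48 h. Lysate from 2 million cells per time point was assayed with a colorimetric caspase-3 kit read at 405 nm, in duplicate. Activity was compared with vehicle-treated cells (hour 0) by one-way ANOVA and Dunnett's test.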
# [7] = Pharmacokinetics after single IV bolus in healthy dogs; assay type: in vivo; details: dog
# Method in brief: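 Six healthy hound dogs, crossover design with two-week washout. Test compound was freshly made at 15 mg/ml in 2-hydroxypropyl-β-cyclodextrin/sterile water and given at 1.0 mg/kg as a 10-min IV bolus. Jugular plasma was taken at 0-720 min and 24 h and assayed by LC-ES/MS/MS (deuterated internal standard). AUC and AUMC were taken by linear trapezoid extrapolated to infinity; A and B came from a two-compartment fit by residuals; Cls = dose/AUC.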
# [8] = Pharmacokinetics after single oral administration in healthy dogs; assay type: in vivo; details: dog
# Method in brief: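 Same six dogs in crossover, two-week washout. Test compound in 2-hydroxypropyl-β-cyclodextrin/sterile water was given once at 1.0 mg/kg as a 5-min oral slurry. Plasma was sampled at 0, 15, 30, 45, 60, 120, 240, 480, 720 min and 24 h and quantified by LC-ES/MS/MS. A one-compartment absorption model gave K01 and K10, Cmax and Tmax; Clo = dose/AUC0-inf; F = AUC oral/AUC IV × dose ratio.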
# [9] = 1 mg/kg IV, individual dogs A-F, 1 mg/kg
# [10] = 1 mg/kg oral, individual dogs A-F, 1 mg/kg
compound,measurement,setting,value
C=CCc1cccc(/C=N/NC(=O)CN2CCN(Cc3ccccc3)CC2)c1O [PAC-1],cells staining only for Annexin-V-FITC (early apoptosis),"[1]; 48 hour, 20 µM",approximately 70%
same,apoptotic cells,"[1]; 48 hours, PAC-1 ≥ 10 µM",≥ 60%
same,apoptosis,"[2]; 48 hour, 10 µM",~ 25%
same,cells remaining viable,"[2]; 48 hours, 20 µM",~ 60%
same,fraction of apoptotic cells,[3]; 24 hour exposure,20–35%
same,apoptosis,"[3]; 48 hour, 10 µM",≥ 50%
same,cells undergone apoptosis,"[3]; 48 hours, PAC-1 ≥10 µM",greater than 50%
same,caspase-3 activity in cell lysate vs vehicle-treated control cells,caspase-3 [4],failed to significantly increase
same,caspase-3 activity in cell lysate vs vehicle-treated control cells,caspase-3 [5],failed to significantly increase
same,caspase-3 activity in cell lysate vs vehicle-treated control cells,caspase-3 [6],failed to significantly increase
same,"A (Y intercept, distribution phase)","[7]; 1 mg/kg IV, Mean ± SD, n=6",1483.8 ± 723.0 ng/mL
same,AUC0-inf,"[7]; 1 mg/kg IV, Mean ± SD, n=6",1740 ± 309.6 ngxhr/ml
same,AUMC0-inf,"[7]; 1 mg/kg IV, Mean ± SD, n=6",4805 ± 1211 ngxhrxhr/ml
same,"B (Y intercept, elimination phase)","[7]; 1 mg/kg IV, Mean ± SD, n=6",249.0 ± 172.9 ng/mL
same,Cls (total body clearance),"[7]; 1 mg/kg IV, Mean ± SD, n=6",9.578 ± 1.26 mL/min/kg
same,Vdc (volume of distribution in central compartment),"[7]; 1 mg/kg IV, Mean ± SD, n=6",0.678 ± 0.254 L/kg
same,Vdss (volume of distribution at steady state),"[7]; 1 mg/kg IV, Mean ± SD, n=6",1.643 ± 0.497 L/kg
same,Vdβ (volume of distribution in terminal elimination phase),"[7]; 1 mg/kg IV, Mean ± SD, n=6",2.698 ± 0.865 L/kg
same,t1/2 β (terminal elimination half-life),"[7]; 1 mg/kg IV, Mean ± SD, n=6",3.12 ± 0.67 h
same,"A (Y intercept, distribution phase)",[7]; [9],1065 ng/mL and 2598 ng/mL and 908 ng/mL and 2199 ng/mL and 1119 ng/mL and 1014 ng/mL
same,AUC0-inf,[7]; [9],1730 ngxhr/ml and 2339 ngxhr/ml and 1468 ngxhr/ml and 1645 ngxhr/ml and 1709 ngxhr/ml and 1549 ngxhr/ml
same,AUMC0-inf,[7]; [9],4751 ngxhrxhr/ml and 6167 ngxhrxhr/ml and 3693 ngxhrxhr/ml and 3802 ngxhrxhr/ml and 4247 ngxhrxhr/ml and 6174 ngxhrxhr/ml
same,"B (Y intercept, elimination phase)",[7]; [9],288 ng/ml and 584 ng/ml and 138 ng/ml and 176 ng/ml and 154 ng/ml (2×)
same,Cls (total body clearance),[7]; [9],9.63 mL/min/kg and 7.13 mL/min/kg and 10 mL/min/kg and 10.1 mL/min/kg and 9.75 mL/min/kg and 10.8 mL/min/kg
same,Vdc (volume of distribution in central compartment),[7]; [9],0.739 L/kg and 0.314 L/kg and 0.957 L/kg and 0.421 L/kg and 0.786 L/kg and 0.856 L/kg
same,Vdss (volume of distribution at steady state),[7]; [9],1.587 L/kg and 1.127 L/kg and 1.715 L/kg and 1.405 L/kg and 1.454 L/kg and 2.574 L/kg
same,Vdβ (volume of distribution in terminal elimination phase),[7]; [9],2.260 L/kg and 1.380 L/kg and 3.145 L/kg and 2.699 L/kg and 2.736 L/kg and 3.968 L/kg
same,t1/2 β (terminal half-life),[7]; [9],2.71 h and 2.24 h and 3.20 h and 3.08 h and 3.24 h and 4.26 h
same,average peak plasma concentration,"[7]; 1.0 mg/kg bolus IV, immediately following completion of infusion",2.8 ± 0.6 µM
same,time of average peak plasma concentration following ingestion,[8]; 1.0 mg/kg oral,45 min
same,AUC o-inf.,"[8]; 1 mg/kg oral, Mean ± SD, n=6",310.5 ± 158.5 ng/mL/h
same,Cmax,"[8]; 1 mg/kg oral, Mean ± SD, n=6",77.0 ± 37.5 ng/mL
same,F (absolute oral bioavailability),"[8]; 1 mg/kg oral, Mean ± SD, n=6",17.8 ± 9.5%
same,Oral clearance,"[8]; 1 mg/kg oral, Mean ± SD, n=6",136 ± 79.6 L/h
same,Tmax,"[8]; 1 mg/kg oral, Mean ± SD, n=6",0.84 ± 0.28 h
same,t1/2 K10 (terminal elimination half-life),"[8]; 1 mg/kg oral, Mean ± SD, n=6",2.08 ± 0.26 h
same,AUC o-inf.,[8]; [10],271 ng/mL/h and 408 ng/mL/h and 117 ng/mL/h and 508 ng/mL/h and 145 ng/mL/h and 414 ng/mL/h
same,Cmax,[8]; [10],63.9 ng/mL and 127 ng/mL and 31 ng/mL and 108 ng/mL and 43 ng/mL and 89 ng/mL
same,F (absolute oral bioavailability),[8]; [10],16% and 17% and 8% (2×) and 31% and 27%
same,Oral clearance,[8]; [10],137 L/h and 77 L/h and 236 L/h and 61 L/h and 230 L/h and 75 L/h
same,Tmax,[8]; [10],1.09 h and 0.51 h and 0.90 h and 1.07 h and 0.45 h and 0.99 h
